{"source": "ChEMBL document CHEMBL1125797", "about": "“Synthesis, characterization and myocardial uptake of cationic bis(arene)technetium(I) complexes” (J Med Chem, 1991)", "key": {"[1]": {"organism": "Rattus norvegicus", "experiment": "The compound was tested for the plasma binding in rat", "assay_type": "functional", "in_short": "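Plasma protein binding was measured in rat plasma samples collected during the rat biodistribution studies, after tail vein injection of the 99mTc complex in saline (~25 μCi/kg).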"}, "[2]": {"organism": "Homo sapiens", "experiment": "The compound was tested for the plasma binding in human", "assay_type": "functional", "in_short": "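Fresh heparinized human plasma (1.0 mL, obtained daily) was spiked with 0.02 mL test solution and incubated about 15 min. Duplicate samples went through saline-equilibrated Sephadex G-25 desalting columns by centrifugation. Eluate and gel were γ-counted for 1 min or to 1% σ error. % bound = net cpm eluate / net cpm (eluate + gel) × 100.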"}}}
{"substance": "Bis(m-xylene)technetium", "values": [{"measurement": "PPB", "setting": "[1]", "value": 12, "unit": "%"}, {"measurement": "PPB", "setting": "[2]", "value": 11, "unit": "%"}]}
